Source: paper PMC3703767 (Virology, 2008)

Tests used:
MNV-1 = test: Mouse norovirus PPMO inhibition assay in RAW264.7 cells; format: cell-based, murine norovirus
Summary of the method: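 RAW264.7 cells (2×10^5/well) were seeded and incubated overnight, then rinsed and exposed 4 h to test compound in plain DMEM (8 replicate wells). They were rinsed again and infected with MNV-1.CW1 for 2 h at 37 °C, then kept 3 days at 37 °C. Wells were formalin-fixed and stained with crystal violet; methanol-eluted stain was read at A570. Variants used fixed compound with 10-fold virus dilutions (20–2×10^5 PFU/well), or 1.25–80 μM compound with 2×10^4 PFU/well. % lysis = ([treated]−[treated+infected])/[treated]×100.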

[1] = system: Hu/NoV/GI.1/Norwalk virus/1968/US 5′ ORF1 sequence; test: Luciferase reporter assay, Norwalk leader; format: biochemical, human norovirus; conditions: target with 1 mismatch to Noro 1.1; luciferase signal
Summary of the method: (§1)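 In vitro translation in nuclease-treated rabbit reticulocyte lysate. The target 5′-end leader sits upstream of firefly luciferase; RNA is T7-transcribed from NotI-cut plasmid (1 nM final). Test compound is added at 0.01–83 μM final, and reactions run 75 min at 37 °C, then are chilled on ice. Percent inhibition is calculated from luciferase signal versus no-compound reaction. Each assay was run at least twice, by two investigators in separate labs.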

[2] = system: Hu/NoV/GI.2/Southampton/1991/UK 5′ ORF1 sequence; test: Luciferase reporter assay, Southampton leader; format: biochemical, human norovirus; conditions: target with 0 mismatches to Noro 1.1; luciferase signal
Summary of the method: as §1

[3] = system: Hu/NoV/GI.6/WUG1/2000/JP 5′ ORF1 sequence; test: Luciferase reporter assay, WUG1 leader; format: biochemical, human norovirus; conditions: target with 1 mismatch to Noro 1.1; luciferase signal
Summary of the method: as §1

[4] = system: Hu/No.V/GII.4/Lordsdale/1993/UK 5′ ORF1 sequence; test: Luciferase reporter assay, Lordsdale leader; format: biochemical, human norovirus
Summary of the method: as §1

[5] = system: Hu/NoV/GII.12/CN2753/1998/USA 5′ ORF1 sequence; test: Luciferase reporter assay, CN2753 leader; format: biochemical, human norovirus; conditions: target with 2 mismatches to Noro 1.1; luciferase signal
Summary of the method: as §1

[6] = system: Hu/NoV/GII.4/CN3050/1998/USA 5′ ORF1 sequence; test: Luciferase reporter assay, CN3050 leader; format: biochemical, human norovirus
Summary of the method: as §1

[7] = system: Laboratory variant 1 5′ ORF1 sequence; test: Luciferase reporter assay, Laboratory variant 1 leader; format: biochemical
Summary of the method: as §1

[8] = system: Laboratory variant 2 5′ ORF1 sequence; test: Luciferase reporter assay, Laboratory variant 2 leader; format: biochemical
Summary of the method: as §1

[9] = system: Laboratory variant 3 5′ ORF1 sequence; test: Luciferase reporter assay, Laboratory variant 3 leader; format: biochemical
Summary of the method: as §1

[10] = system: Bo/NoV/GIII.1/Jena/1998/DEU 5′ ORF1 sequence; test: Luciferase reporter assay, Jena bovine norovirus leader; format: biochemical
Summary of the method: as §1

[11] = system: Norwalk virus replicon in HG23 cells; test: PMO inhibition of norovirus protein expression in replicon cell line HG23; format: cell-based; conditions: 16 μM, 5-day incubation, immunofluorescence
Summary of the method: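 HG23 cells (Huh-7-derived Norwalk replicon line, DMEM/10% FBS/0.25 mg/ml neomycin) received 16 μM unconjugated morpholino by nucleofection (solution L, program A020). A total of 2×10^6 cells were seeded and incubated 5 days at 37 °C. Cells were then fixed in ice-cold methanol and analysed by immunofluorescence with guinea pig antisera against Norwalk VP1 and RdRP.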

[12] = system: Norwalk virus replicon in HG23 cells; test: Norwalk virus RNA in replicon-bearing HG23 cells; format: cell-based; conditions: 16 μM, quantitative real-time RT-PCR, data not shown
Summary of the method: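 HG23 replicon cells were electroporated with 16 μM test compound and incubated 5 days at 37 °C. Replicon RNA in treated and untreated cells was then quantified by single-step real-time RT-PCR with a standard curve in each run. Cycling: 45 °C 30 min, 95 °C 10 min, then 45 cycles of 95 °C 30 s, 50 °C 1 min, 72 °C 30 s.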

[13] = target with 6 mismatches to Noro 1.1, luciferase signal

CGTTGCCATCCTCATTTCAC [PPMO B]
dose of MNV-1 whose replication is completely inhibited (MNV-1; PPMO B 20 μM, MNV-1 20 to 2 × 10^5 PFU/well, 8 replicates): 2 × 10^3 PFU

CGCAGAAGATGGCGTTGCCATCCTC [PPMO C]
effectiveness in inhibiting viral replication (MNV-1; 20 μM PPMO, 2 × 10^4 PFU/well MNV-1): 70% | maximal dose of MNV-1 inhibited (MNV-1; PPMO C 80 μM, MNV-1 20 to 2 × 10^5 PFU/well, 8 replicates): up to 2 × 10^5 PFU

CGACGCCATCATCATTCAC [Noro 1.1]
Outcome of in vitro assay [1]: Inhibition (Inhibition defined as > 60% reduction of protein synthesis, as defined by luciferase signal.) | Outcome of in vitro assay [2]: Inhibition (Inhibition defined as > 60% reduction of protein synthesis, as defined by luciferase signal.) | Outcome of in vitro assay [3]: Inhibition (Inhibition defined as > 60% reduction of protein synthesis, as defined by luciferase signal.) | inhibition of translation achieved ([4]; GII.4 variant): 100% | Outcome of in vitro assay ([4]; target with 2 mismatches to Noro 1.1, luciferase signal): Inhibition (Inhibition defined as > 60% reduction of protein synthesis, as defined by luciferase signal.) | Outcome of in vitro assay [5]: Inhibition (Inhibition defined as > 60% reduction of protein synthesis, as defined by luciferase signal.) | inhibition of translation achieved ([6]; GII.4 variant): 100% | Outcome of in vitro assay ([6]; target with 3 mismatches to Noro 1.1, luciferase signal): Inhibition (Inhibition defined as > 60% reduction of protein synthesis, as defined by luciferase signal.) | inhibition of translation ([7]; LabVar 1, 4 nucleotide changes): less efficiently | Outcome of in vitro assay ([7]; target with 4 mismatches to Noro 1.1, luciferase signal): Inhibition (Inhibition defined as > 60% reduction of protein synthesis, as defined by luciferase signal.) | inhibition of translation ([8]; LabVar 2, 5 nucleotide changes): less efficiently | Outcome of in vitro assay ([8]; target with 5 mismatches to Noro 1.1, luciferase signal): Inhibition (Inhibition defined as > 60% reduction of protein synthesis, as defined by luciferase signal.) | inhibition of translation ([9]; LabVar3, 6 nucleotide differences, data not shown): completely failed to inhibit translation | Outcome of in vitro assay [9, 13]: No inhibition | maximal inhibition achieved ([10]; range of concentrations tested, 0.01 to 83 μM): ≤ 57% | Outcome of in vitro assay [10, 13]: No inhibition | Norwalk virus protein translation in HG23 cells [11]: effectively inhibited norovirus protein translation | Norwalk virus RNA level [12]: did not see a significant reduction in RNA
